Assays:
Type in all cases: functional
MDA-MB-231 [1] = assay: Cell cycle arrest in human MDA-MB-231 cells assessed as accumulation at G2/M phase at 8 nM after 24 hrs by DAPI-staining based FACS analysis (reference value: 15.5%)
MCF7 = assay: Cell cycle arrest in human MCF7 cells assessed as accumulation at S phase at 50 nM after 24 hrs by DAPI-staining based FACS analysis (reference value: 10.6%)
[2] = Selectivity ratio of IC50 for human M21 cells to IC50 for human MCF7 cells
Outline: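 Ratio is IC50 in reference line over IC50 in sensitive line. […] Cells in DMEM with 5% calf serum at 37 °C. At least two experiments, triplicate cultures; assay accepted when relative SD < 10%.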

MDA-MB-468 = assay: Cell cycle arrest in human MDA-MB-468 cells assessed as accumulation at G2/M phase at 50 nM after 24 hrs by DAPI-staining based FACS analysis (reference value: 19.5%)
MDA-MB-231 [3] = assay: Cell cycle arrest in human MDA-MB-231 cells assessed as accumulation at G0/G1 phase at 50 nM after 24 hrs by DAPI-staining based FACS analysis (reference value: 70.7%)

SMILES | Activity (MDA-MB-231 [1]) [%] | Activity (MCF7) [%] | Ratio IC50 [2] | Activity (MDA-MB-468) [%] | Activity (MDA-MB-231 [3]) [%]
COc1cc(OS(=O)(=O)c2ccc(N3CCNC3=O)cc2)cc(OC)c1OC | 76.6 | – | – | – | –
CCCCN1CCN(c2ccc(S(=O)(=O)Oc3cc(OC)c(OC)c(OC)c3)cc2)C1=O | – | 1.8 | 380 | 70.5 | 73
